Test results: ChEMBL document CHEMBL1255540, “Synthesis and biological evaluation of novel coumarin-based inhibitors of Cdc25 phosphatases” (Bioorg Med Chem Lett, 2010)
Activity calls are given as the source filed them. The calls are words filed in the database; no cut-off is given here.

Key:
[1] = target: T1, M-phase inducer phosphatase 1 (Homo sapiens) (UniProt P30304); test: Inhibition of human recombinant GST-tagged CDC25A expressed in bacterial expression system at 100 uM after 2 hrs
T1 sequence (whole entry): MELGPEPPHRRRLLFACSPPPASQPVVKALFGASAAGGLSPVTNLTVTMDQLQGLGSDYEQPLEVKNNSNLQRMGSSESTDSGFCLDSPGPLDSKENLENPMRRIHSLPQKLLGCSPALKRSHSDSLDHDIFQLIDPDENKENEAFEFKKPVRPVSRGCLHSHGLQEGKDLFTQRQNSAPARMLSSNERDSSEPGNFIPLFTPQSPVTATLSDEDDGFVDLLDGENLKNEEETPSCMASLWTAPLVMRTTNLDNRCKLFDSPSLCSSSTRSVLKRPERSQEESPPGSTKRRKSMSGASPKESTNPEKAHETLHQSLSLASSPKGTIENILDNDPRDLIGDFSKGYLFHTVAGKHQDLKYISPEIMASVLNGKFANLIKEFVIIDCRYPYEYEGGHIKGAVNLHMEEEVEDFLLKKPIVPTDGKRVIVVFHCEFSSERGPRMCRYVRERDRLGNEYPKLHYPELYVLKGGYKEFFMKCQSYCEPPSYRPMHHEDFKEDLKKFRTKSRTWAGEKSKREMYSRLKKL
Outline: (§1)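 GST-Cdc25A (full length), made in bacteria by IPTG induction and purified on GSH-agarose. Enzyme at 1 µg/well. Compounds tested at 100 µM final (reference at 10 µM). Reported as % inhibition, mean ± SD of three independent experiments.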

[2] = target: T2, M-phase inducer phosphatase 2 (Homo sapiens) (UniProt P30305); test: Inhibition of human recombinant GST-tagged CDC25B expressed in bacterial expression system at 100 uM after 2 hrs
T2 sequence (whole entry): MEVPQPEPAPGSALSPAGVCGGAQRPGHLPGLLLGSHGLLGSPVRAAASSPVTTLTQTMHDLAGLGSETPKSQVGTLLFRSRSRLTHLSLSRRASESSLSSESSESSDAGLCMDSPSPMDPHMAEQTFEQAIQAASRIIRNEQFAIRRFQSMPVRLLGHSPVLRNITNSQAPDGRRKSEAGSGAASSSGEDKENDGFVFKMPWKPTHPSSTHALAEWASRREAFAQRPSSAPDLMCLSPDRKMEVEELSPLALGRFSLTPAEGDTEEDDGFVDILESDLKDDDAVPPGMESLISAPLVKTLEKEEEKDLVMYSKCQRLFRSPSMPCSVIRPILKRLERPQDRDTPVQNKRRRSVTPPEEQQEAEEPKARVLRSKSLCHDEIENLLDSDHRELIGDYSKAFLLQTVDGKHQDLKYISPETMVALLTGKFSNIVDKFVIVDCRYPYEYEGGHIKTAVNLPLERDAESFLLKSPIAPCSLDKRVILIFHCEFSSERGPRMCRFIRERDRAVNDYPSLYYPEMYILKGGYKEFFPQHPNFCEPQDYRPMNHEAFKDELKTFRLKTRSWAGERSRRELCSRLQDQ
Outline: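 Truncated GST-Cdc25B (active site only) expressed in bacteria by IPTG induction, purified on GSH-agarose. Tested at 100 µM final, reference at 10 µM. Percent inhibition, mean of three independent experiments with SD.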

[3] = target: T3, M-phase inducer phosphatase 3 (Homo sapiens) (UniProt P30307); test: Inhibition of human recombinant GST-tagged CDC25C expressed in bacterial expression system at 100 uM after 2 hrs
T3 sequence (whole entry): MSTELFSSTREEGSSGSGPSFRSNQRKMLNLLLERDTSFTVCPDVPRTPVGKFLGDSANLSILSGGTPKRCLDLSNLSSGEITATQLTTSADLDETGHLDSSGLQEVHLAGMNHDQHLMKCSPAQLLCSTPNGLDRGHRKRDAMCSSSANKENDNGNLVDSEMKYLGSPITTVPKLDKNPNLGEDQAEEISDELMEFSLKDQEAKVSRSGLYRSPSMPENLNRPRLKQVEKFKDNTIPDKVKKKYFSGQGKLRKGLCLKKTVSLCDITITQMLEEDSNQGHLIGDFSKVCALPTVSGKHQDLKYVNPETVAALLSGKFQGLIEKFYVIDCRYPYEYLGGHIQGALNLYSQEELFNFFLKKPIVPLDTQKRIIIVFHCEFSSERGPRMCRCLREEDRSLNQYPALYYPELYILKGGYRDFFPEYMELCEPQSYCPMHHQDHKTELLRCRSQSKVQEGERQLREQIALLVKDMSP
Outline: (§2)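 Full-length GST-Cdc25C, bacterial IPTG expression, GSH-agarose purification. 1 µg enzyme per well. Single-point tests at 100 µM final (reference 10 µM) and IC50 values. Each concentration in three separate microplates, three wells each. IC50 by generalized Poisson regression.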

[4] = target: T4, M-phase inducer phosphatase 1 (Homo sapiens, UniProt P30304); test: Inhibition of human recombinant GST-tagged CDC25A expressed in bacterial expression system after 2 hrs
T4 sequence (P30304 whole entry): T1 sequence (whole entry)
Outline: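 Each concentration tested in three independent microplates, three wells per plate. Median inhibitory concentration derived by generalized Poisson regression.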

[5] = target: T5, M-phase inducer phosphatase 3 (Homo sapiens, UniProt P30307); test: Inhibition of human recombinant GST-tagged CDC25C expressed in bacterial expression system after 2 hrs; outline: as §2
T5 sequence (P30307 whole entry): T3 sequence (whole entry)

[6] = target: T1, M-phase inducer phosphatase 1 (Homo sapiens); test: Inhibition of human recombinant GST-tagged CDC25A expressed in bacterial expression system; conditions: TDE = time-dependent effect; outline: as §1
[7] = target: T1, M-phase inducer phosphatase 1 (Homo sapiens); test: Irreversible inhibition of human recombinant GST-tagged CDC25A expressed in bacterial expression system at 100 uM pretreated for up to 90 mins measured after 100 fold dilution
Outline: (§3)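 Reversibility test. GST-Cdc25A was pre-incubated with compound at 100 µM (reference at 10 µM, DMSO control) for 0–90 min. The mixture was then diluted 100-fold to 1 µM (reference 0.1 µM). Activity was measured by adding OMFP to wells holding 900 ng enzyme. Representative of three independent experiments (M ± SD).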

[8] = target: T1, M-phase inducer phosphatase 1 (Homo sapiens); test: Inhibition of human recombinant GST-tagged CDC25A expressed in bacterial expression system assessed as residual activity at 100 uM pretreated for 90 mins; outline: as §3

Structure (SMILES)	inhibition [1]	inhibition [2]	inhibition [3]	IC50 [4]	IC50 [5]	inhibition [6]	Activity [7]	Activity [8]
Cc1c(/C=C/c2ccc(O)cc2)c(=O)oc2cc(O)ccc12	27.5%	8.5%	15.6%	–	–	–	–	–
COc1ccc2c(CSCC(=O)c3ccccc3)cc(=O)oc2c1	–	16.1%	21.2%	–	–	–	–	–
O=C(/C=C/c1cc(=O)oc2cc(O)ccc12)c1ccccc1	94.3%	23.2%	94.2%	28 µM	26 µM	–	–	–
Cc1c(-c2ccc(O)cc2)c(=O)oc2cc(O)ccc12	22%	–	–	–	–	–	–	–
COc1ccc(C(=O)CSCc2cc(=O)oc3cc(OC)ccc23)cc1	26.7%	–	27.9%	–	–	–	–	–
COc1ccc(-c2c(C)c3ccc(OC)cc3oc2=O)cc1	20.5%	–	17.9%	–	–	–	–	–
COc1ccc(/C=C/c2c(C)c3ccc(OC)cc3oc2=O)cc1	45.3%	–	48.4%	–	–	–	–	–

Second part, the molecule after the results:

inhibition [1]	inhibition [2]	inhibition [3]	IC50 [4]	IC50 [5]	inhibition [6]	Activity [7]	Activity [8]	Structure (SMILES)
7.4%	9.1%	–	–	–	–	–	–	COc1ccc2c(C(=O)/C=C/c3ccc(OC)c(OC)c3)cc(=O)oc2c1
61.5%	6.5%	69%	78 µM	67 µM	–	–	–	COc1ccc2c(/C=C/C(=O)c3ccc(OC)c(OC)c3)cc(=O)oc2c1
94.2%	35%	79.3%	27 µM	49 µM	tde	Active	35%	COc1ccc2c(/C=C/C(=O)c3ccccc3)cc(=O)oc2c1
45%	–	31.3%	–	–	–	–	–	COc1ccc2c(C(=O)/C=C/c3ccccc3)cc(=O)oc2c1
66.4%	21.3%	64.8%	70 µM	47 µM	–	–	–	COc1ccc(C(=O)/C=C/c2cc(=O)oc3cc(OC)ccc23)cc1
39.8%	–	26.2%	–	–	–	–	–	COc1ccc2c(CSCC(=O)c3ccc(OC)c(OC)c3)cc(=O)oc2c1
68.7%	–	43.7%	62 µM	72 µM	–	–	–	O=C(/C=C/c1cc(=O)oc2cc(O)ccc12)c1ccc(O)c(O)c1
55%	9.2%	23.9%	96 µM	> 150 µM	–	–	–	O=C(/C=C/c1cc(=O)oc2cc(O)ccc12)c1ccc(O)cc1
–	–	4.8%	–	–	–	–	–	COc1ccc(/C=C/C(=O)c2cc(=O)oc3cc(OC)ccc23)cc1
